Assay results from ChEMBL document CHEMBL1151249, “Cytotoxic and antimicrobial constituents of the bark of Diospyros maritima collected in two geographical locations in Indonesia” (J Nat Prod, 2004).
Values after ≈ are worked out from the molar mass of the structure shown. Active and inactive are the calls of the source. The rule behind the calls is not given here.

Experiments:
[1] = test system: Mycolicibacterium smegmatis; assay: Antimicrobial activity against Mycobacterium smegmatis assessed as 99.9 % growth inhibition after 18 hrs by zone-of-inhibition assay; type: functional
Lu1 [2] = assay: Antitumor activity against human Lu1 cell xenografted mouse by hollow fiber assay; type: functional, cell-based
Summary of the method: (§1)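 Hollow fiber assay in mice with KB, LNCaP or Lu1 cells in fibers implanted at intraperitoneal and subcutaneous sites. Mice were treated by injection at doses from 1.25 to 10 mg/kg or up to 50 mg/kg. Tumor cell growth inhibition in the fibers was assessed at each site.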

Cryptococcus neoformans [3] = assay: Antifungal activity against Cryptococcus neoformans assessed as 99.9 % growth inhibition after 18 hrs by zone-of-inhibition assay; type: functional
LNCaP [4] = assay: Antitumor activity against human LNCAP cell xenografted mouse by hollow fiber assay; type: functional, cell-based; summary of the method: as §1
Saccharomyces cerevisiae [5] = assay: Antifungal activity against Saccharomyces cerevisiae after 18 hrs by zone-of-inhibition assay; type: functional, organism-based
Mus musculus [6] = assay: Toxicity in human KB cell xenografted mouse at 50 mg/kg; type: organism-based; parameters: dose 50 mg/kg; settings: in vivo
Lu1 [7] = assay: Cytotoxicity against human Lu1 cells; type: functional; settings: read-out: ED50 (the source's name)
Mus musculus [8] = assay: Toxicity in human LU1 cell xenografted mouse at 50 mg/kg; type: organism-based; parameters: dose 50 mg/kg; settings: in vivo
[9] = test system: Mycolicibacterium smegmatis; assay: Antimicrobial activity against Mycobacterium smegmatis after 18 hrs by zone-of-inhibition assay; type: functional, organism-based
Candida albicans [10] = assay: Antifungal activity against Candida albicans after 18 hrs by zone-of-inhibition assay; type: functional, organism-based; settings: Candida albicans, 18 h
Micrococcus luteus [11] = assay: Antimicrobial activity against Micrococcus luteus assessed as 99.9 % growth inhibition after 18 hrs by zone-of-inhibition assay; type: functional
Staphylococcus aureus [12] = assay: Antimicrobial activity against Staphylococcus aureus assessed as 99.9 % growth inhibition after 18 hrs by zone-of-inhibition assay; type: functional
Saccharomyces cerevisiae [13] = assay: Antifungal activity against Saccharomyces cerevisiae assessed as 99.9 % growth inhibition after 18 hrs by zone-of-inhibition assay; type: functional
Aspergillus niger [14] = assay: Antifungal activity against Aspergillus niger assessed as 99.9 % growth inhibition after 18 hrs by zone-of-inhibition assay; type: functional
Mycobacterium avium [15] = assay: Antimicrobial activity against Mycobacterium avium after 18 hrs by zone-of-inhibition assay; type: functional, organism-based
Candida albicans [16] = assay: Antimicrobial activity against Candida albicans assessed as 99.9 % growth inhibition after 18 hrs by zone-of-inhibition assay; type: functional
Micrococcus luteus [17] = assay: Antimicrobial activity against Micrococcus luteus after 18 hrs by zone-of-inhibition assay; type: functional, organism-based
Aspergillus niger [18] = assay: Antifungal activity against Aspergillus niger after 18 hrs by zone-of-inhibition assay; type: functional, organism-based
Cryptococcus neoformans [19] = assay: Antifungal activity against Cryptococcus neoformans after 18 hrs by zone-of-inhibition assay; type: functional, organism-based; settings: Cryptococcus neoformans, 18 h
[20] = Cytotoxicity against human HUVEC; type: cell-based; settings: HUVEC cells, read-out: ED50 (the source's name)
LNCaP [21] = assay: Cytotoxicity against human LNCAP cells; type: functional; settings: read-out: ED50 (the source's name)
Staphylococcus aureus [22] = assay: Antimicrobial activity against Staphylococcus aureus after 18 hrs by zone-of-inhibition assay; type: functional, organism-based
Mus musculus [23] = assay: Toxicity in human LNCaP cell xenografted mouse at 50 mg/kg; type: organism-based; parameters: dose 50 mg/kg; settings: in vivo
KB [24] = assay: Antitumor activity against human KB cell xenografted mouse by hollow fiber assay; type: functional, cell-based; summary of the method: as §1
KB [25] = assay: Cytotoxicity against human KB cells; type: functional, cell-based; settings: read-out: ED50 (the source's name)
Mus musculus [26] = assay: Toxicity in human LU1 cell xenografted mouse assessed as body weight loss at 5 mg/kg; type: organism-based; parameters: dose 5 mg/kg; settings: in vivo
Summary of the method: (§2)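 In vivo hollow fiber assay in mice, with KB, LNCaP or Lu1 cancer cells at intraperitoneal and subcutaneous sites. Doses ranged from 1.25 to 10 mg/kg, with six mice per dose group. Body weight and deaths were recorded alongside tumor-cell growth inhibition.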

Mus musculus [27] = assay: Toxicity in human LNCaP cell xenografted mouse assessed as body weight loss at 5 mg/kg; type: organism-based; parameters: dose 5 mg/kg; settings: in vivo; summary of the method: as §2
Mycobacterium avium [28] = assay: Antimicrobial activity against Mycobacterium avium assessed as 99.9 % growth inhibition after 18 hrs by zone-of-inhibition assay; type: functional
Mus musculus [29] = assay: Toxicity in human KB cell xenografted mouse assessed as body weight loss at 5 mg/kg; type: organism-based; parameters: dose 5 mg/kg; settings: in vivo; summary of the method: as §2

| SMILES | Activity [1] | Activity (Cryptococcus neoformans [3]) | IC50 (Saccharomyces cerevisiae [5]) | EC50 (Lu1 [7]) | IC50 [9] | IC50 (Candida albicans [10]) | Activity (Micrococcus luteus [11]) | Activity (Staphylococcus aureus [12]) | Activity (Saccharomyces cerevisiae [13]) | Activity (Aspergillus niger [14]) | IC50 (Mycobacterium avium [15]) | Activity (Candida albicans [16]) | IC50 (Micrococcus luteus [17]) | IC50 (Aspergillus niger [18]) | IC50 (Cryptococcus neoformans [19]) | CC50 [20] | EC50 (LNCaP [21]) | IC50 (Staphylococcus aureus [22]) | EC50 (KB [25]) | also measured |
| --- | --- | --- | --- | --- | --- | --- | --- | --- | --- | --- | --- | --- | --- | --- | --- | --- | --- | --- | --- | --- |
| CC1=CC(=O)c2c(O)ccc(-c3ccc(O)c4c3C(=O)C(C)=CC4=O)c2C1=O [MARITINONE] | 80 µg/mL | 200 µg/mL | 9 µg/mL (≈ 24 µM) | 1.4 µg/mL (≈ 3.74 µM) | 20 µg/mL (≈ 53.4 µM) | 40 µg/mL (≈ 107 µM) | >1000 µg/mL | 300 µg/mL | 80 µg/mL | >1000 µg/mL | 600 µg/mL (≈ 1600 µM) | 40 µg/mL | 200 µg/mL (≈ 534 µM) | 40 µg/mL (≈ 107 µM) | 20 µg/mL (≈ 53.4 µM) | 2.2 µg/mL (≈ 5.88 µM) | 2.2 µg/mL (≈ 5.88 µM) | 9 µg/mL (≈ 24 µM) | 0.3 µg/mL (≈ 0.801 µM) | Activity (Lu1 [2]): inactive; Activity (LNCaP [4]): inactive; Activity (Mus musculus [6]): Toxic; Activity (Mus musculus [8]): Toxic; Activity (Mus musculus [23]): Toxic; Activity (KB [24]): inactive |
| CC1=CC(=O)c2c(O)cccc2C1=O [PLUMBAGIN] | >1000 µg/mL | 40 µg/mL | 10 µg/mL (≈ 53.1 µM) | 0.3 µg/mL (≈ 1.59 µM) | 300 µg/mL (≈ 1590 µM) | 9 µg/mL (≈ 47.8 µM) | 600 µg/mL | 600 µg/mL | 40 µg/mL | 400 µg/mL | 600 µg/mL (≈ 3190 µM) | >1000 µg/mL | 80 µg/mL (≈ 425 µM) | 20 µg/mL (≈ 106 µM) | 20 µg/mL (≈ 106 µM) | 0.4 µg/mL (≈ 2.13 µM) | 0.4 µg/mL (≈ 2.13 µM) | 100 µg/mL (≈ 531 µM) | 0.3 µg/mL (≈ 1.59 µM) | Activity (Mus musculus [26]): Toxic; Activity (Mus musculus [27]): Toxic; Activity (Mycobacterium avium [28]): >1000 µg/mL; Activity (Mus musculus [29]): Toxic |
